Hits are enriched below; roughly 2.9% of the tested compounds scored in any of these assays.
CHO parental Ca – ATP-evoked calcium signal inhibitors, parental CHO, primary screen, counter-screen for OX1R antagonist project, cell-based, fluorescence, Fluo-8 calcium dye | AID 463079, 2010 | parental CHO-K1, ATP-induced calcium, Fluo-8 fluorescence | inhibition, % at 5.6 µM | hit rate 0.63% among 330,000;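 active = inhibition above that plate's mean sample inhibition plus 3 SD, cut at about 26% in these data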;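 also: 0% = ATP-challenged DMSO wells and 100% = DMSO wells without ATP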
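Material: parental CHO cells / Compound: single nominal dose of 5.6 µM per compound / Signal: Fluo-8 fluorescence / Replicates: singlicate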
CHO-K1 Ca PAM – nonselective calcium activators in parental CHO-K1 cells, primary screen, counter-screen for M1 PAM project, cell-based, Fluo-8 calcium fluorescence, full deck, 1536-well. ATP EC20; 0% at ATP EC20, 100% at ATP max. activation, % at 3 µM. hit rate 0.02% among 360,000. AID 602247, 2012;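 active = activation above the run cutoff, the mean activation of all test compounds plus 3 SD, cut at about 40% in these data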;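 also: peak over basal fluorescence ratio in a 140 s read after ATP addition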
M1 ag parental – counter-screen for M1 agonists: effect in parental CHO-K1 cells. Fluo-8 calcium fluorescence; scaled to maximal ATP response, vehicle zero. hit rate 0.48% among 360,000. activation, % at 3 µM; in the data active = activation above about 15%;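 also: untransfected CHO-K1 host cells lacking M1 receptor as counterscreen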
OX1R antag-1 – antagonists of human orexin 1 receptor (OX1R). Orexin/Hypocretin receptor type 1 (Homo sapiens), O43613. OX1R-expressing cells, FRET antagonist read-out. inhibition, % at 6.6 µM. hit rate 1.8% among 330,000; in the data active = inhibition mostly above about 38%, no sharp cut-off; inactive = mostly below about 40%;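 also: 0% = agonist challenge alone and 100% = reference antagonist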
Target sequence (O43613 whole entry, looked up): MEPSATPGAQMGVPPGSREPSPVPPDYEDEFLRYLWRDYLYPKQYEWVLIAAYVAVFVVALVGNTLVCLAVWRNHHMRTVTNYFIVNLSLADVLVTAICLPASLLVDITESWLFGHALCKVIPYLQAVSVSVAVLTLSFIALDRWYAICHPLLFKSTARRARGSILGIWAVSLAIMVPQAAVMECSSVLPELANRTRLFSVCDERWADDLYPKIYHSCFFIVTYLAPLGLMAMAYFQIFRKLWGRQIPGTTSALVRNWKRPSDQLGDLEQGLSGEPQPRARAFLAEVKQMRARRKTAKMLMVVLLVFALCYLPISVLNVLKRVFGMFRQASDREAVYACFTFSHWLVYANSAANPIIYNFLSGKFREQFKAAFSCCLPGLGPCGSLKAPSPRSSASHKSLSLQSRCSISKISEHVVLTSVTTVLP
CHO-K1 Ca antag – M1 antagonist counterscreen hit in parental CHO-K1 cells | inhibition, % at 3 µM | hit rate 0.6% among 360,000 | ATP-induced calcium, Fluo-8 fluorescence;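 active = inhibition above a per-plate cutoff, the plate's mean sample inhibition plus 3 SD, cut at about 24% in these data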;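 also: 0% = DMSO plus EC80 ATP and 100% = DMSO alone without ATP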
OX1R antag-2 – OX1R (HCRTR1) antagonists, primary screen, fluorescence, CHO/OX1R cells, Fluo-8 calcium, orexin A; Fluo-8 calcium fluorescence; Orexin/Hypocretin receptor type 1 (Homo sapiens), O43613; inhibition, % at 5 µM; hit rate 0.43% among 330,000;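 active = inhibition above its plate's threshold, mean inhibition of all tested compounds on the plate plus 3 SD, cut at about 37% in these data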;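 also: 0% = orexin A challenge wells and 100% = SB-334867-A antagonist wells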
OX1R HTRF confirm – OX1R (HCRTR1) antagonists, confirmation, cell-based, HTRF; inhibition, % at 6.6 µM; shares compounds with OX1R antag-1; AID 492964, 2010; OX1R-expressing cells, HTRF antagonist assay; hit rate 49% among 1,800; in the data active = inhibition above about 55%;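 also: CHO cells expressing OX1R stimulated with orexin A at about EC80; 0% = agonist challenge alone and 100% = reference antagonist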
CHO-K1 HTRF cnt – signal inhibition in parental CHO-K1 cells, counter-screen for OX1R antagonist project, cell-based, HTRF. shares compounds with OX1R antag-1. HTRF counterscreen. inhibition, % at 6.6 µM. hit rate 48% among 1,800; in the data active = inhibition above about 17%;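 also: 0% = agonist challenge with vehicle and 100% = vehicle alone without agonist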
Active calls of the source: *; . = not tested or not shown.

SMILES	CHO parental Ca	CHO-K1 Ca PAM	M1 ag parental	OX1R antag-1	CHO-K1 Ca antag	OX1R antag-2	OX1R HTRF confirm	CHO-K1 HTRF cnt
COC(=O)Cn1c(=N)n(CCN2CCCCC2)c2ccccc21	-4.0	4.8	0.0	96.0*	-9.7	-7.4	13.6	-11.7
COc1cccc(C(=O)Nc2cccc3ccccc23)c1	.	25.2	0.9	.	-14.7	.	.	.
CCc1nc2ccc(Cc3ccc4nc(CC)[nH]c4c3)cc2[nH]1	4.3	11.8	-0.1	-4.5	-11.0	-31.9	.	.
[O-][n+]1onc2c1CCc1nnc(-c3ccccc3)cc1-2	-20.6	-9.0	0.2	150.9*	-8.5	-18.2	38.6	69.6*
O=C(N/N=C/c1cc(Cl)c(O)c(Cl)c1)c1cc2c(ccc3ccccc32)o1	14.4	-11.2	1.5	92.2*	7.4	9.1	54.2	14.1
Cc1n[nH]c(C)c1N1C(=O)c2cccc3c(Br)ccc(c23)C1=O	1.6	8.2	2.9	79.7*	-12.3	-4.4	41.8	40.0*
Cc1ncsc1CCOC(=O)c1ccc([N+](=O)[O-])cc1	-5.7	19.6	4.1	81.9*	-12.1	-18.9	28.7	33.7*
c1ccc(-c2onc(-c3ccco3)c2-c2ccc3[nH]ccc3c2)cc1	-8.7	10.6	0.7	30.6	-21.4	-22.4	.	.
CCCNC(=O)C(Cc1ccccc1)NS(=O)(=O)c1cccc2nsnc12 (stereo not drawn)	-23.2	7.3	-0.2	125.7*	-3.9	-8.7	38.0	26.6*
O=C(CC1C(=O)NCCN1Cc1cccc(F)c1)NCCCOc1cccnc1 (stereo not drawn)	-5.8	5.9	1.1	11.8	-11.8	-9.7	.	.
CC(C)c1cc[n+](-c2nc([O-])sc2C=O)cc1	6.9	-3.4	-0.2	98.2*	6.2	-0.1	43.1	63.7*
Nc1nnc(-c2cccc([N+](=O)[O-])c2)s1	-5.5	0.2	1.7	111.2*	5.8	-4.2	34.8	40.2*
COc1ccc(/C=N/Nc2ncc(-c3ccccc3)cn2)c(OC)c1	-11.4	14.5	0.1	22.6	-6.7	-43.8	.	.
O=C(N=Nc1c(O)[nH]c2ccccc12)c1cccs1	-16.0	5.7	1.9	107.5*	-2.2	5.2	101.4*	18.4*
CC1(C)CC(=O)C(N=Nc2cccc(S(=O)(=O)N3CCOCC3)c2)=C(O)C1	2.0	9.9	0.7	1.4	-5.0	-4.7	.	.
COc1c(C)cc(C(=O)C2CCCN(C(=O)c3ccc4cc[nH]c4c3)C2)cc1C (stereo not drawn)	-22.2	7.1	-0.7	82.4*	-5.4	-5.5	71.9*	-4.4
CCOc1ccc(CN(C)C(=O)c2cc(S(=O)(=O)N3CCCC3)ccc2C)cc1	-9.7	-16.0	4.0	-0.3	-4.2	-21.7	.	.
O=C(NCc1ccco1)NC(=O)c1csc([N+](=O)[O-])c1	7.0	10.0	1.3	25.8	-2.2	-16.5	.	.
O=C1N=C(N2C=CC(=C3C=CNC=C3)C=C2)/C(=C/N=NC(=O)c2ccccc2O)S1	-11.9	8.6	3.8	108.1*	2.3	-10.9	68.2*	108.6*
O=[N+]([O-])c1ccc(N2CCCCC2)s1	-12.6	14.0	-0.1	100.7*	-2.4	-4.4	38.5	70.2*
COc1ccccc1N(C(=O)c1snc(C(N)=O)c1N)C(C(=O)NC1CCCCC1)c1cccc(OC)c1OC (stereo not drawn)	-40.8	14.1	0.0	19.7	-18.6	-113.5	.	.
CC(C)CNC(=O)CSc1n[nH]c(=O)n1CCc1ccccc1	-17.8	-7.5	3.1	-10.2	-5.0	-15.2	.	.
NS(=O)(=O)c1ccc(O)c(NC(=O)c2ccc([N+](=O)[O-])o2)c1	-8.4	11.1	0.2	125.2*	-7.7	-11.9	47.8	60.9*
CCOC(=O)C(=O)N=Nc1c(O)[nH]c2ccccc12	1.6	14.6	3.0	91.0*	-6.6	-1.4	46.3	53.0*
O=S(=O)(NCc1ccccn1)c1cccc2nsnc12	-9.9	23.1	0.7	85.0*	-12.2	-4.4	30.7	42.8*
SMILES	CHO parental Ca	CHO-K1 Ca PAM	M1 ag parental	OX1R antag-1	CHO-K1 Ca antag	OX1R antag-2	OX1R HTRF confirm	CHO-K1 HTRF cnt
O=C1N=c2ccccc2=C1c1sc(=O)[nH]c1O	-18.1	6.6	0.0	35.7	-1.1	3.0	.	.
COc1ccc(C(=O)c2sc(Nc3ccccc3)c(C(=O)Nc3ccc(OC)c(OC)c3)c2N)cc1	-6.3	7.1	0.5	17.9	-2.4	-3.3	.	.
CCC(C)NC(=O)C(Cc1ccccc1)NS(=O)(=O)c1cccc2nsnc12 (stereo not drawn)	-17.7	23.0	0.5	152.6*	-6.4	1.6	55.4*	-4.2
O=C(CS(=O)c1ccc(C(F)(F)F)cc1[N+](=O)[O-])Oc1ccccc1 (stereo not drawn)	-13.9	17.6	0.8	86.3*	-10.9	-7.0	46.6	12.7
Cc1[nH]c2ccccc2c1/C=N/Nc1nncn1N	-4.5	20.1	-0.1	139.2*	-19.0	21.3	16.8	9.8
O=C(CCNS(=O)(=O)c1cccc2nsnc12)N1CCN(c2ccccn2)CC1	-18.4	16.0	1.0	127.3*	-0.1	-20.0	48.1	22.6*
CCS(=O)(=O)CCSc1nc2ccccc2o1	-3.3	8.3	-0.1	28.0	-14.4	-4.6	.	.
Cc1cc(CNC(=S)Nc2ccc(Br)cc2Cl)nn1C	0.2	3.7	3.4	10.5	-6.6	-8.4	.	.
COCC(=O)N1CCN(c2ccc([N+](=O)[O-])cc2)CC1	-6.8	-6.2	0.7	159.8*	5.8	-5.6	38.7	41.1*
O=C(CSc1nnc2scc(-c3ccccc3)n12)Nc1nsc(-c2ccc(Cl)cc2)n1	-13.1	16.3	0.3	19.0	-5.6	-27.6	.	.
Cc1cc(C)n2cc(CSc3nc4cc(Cl)ccc4o3)nc2n1	-20.2	2.5	-0.6	37.1	14.2	-28.8	.	.
COc1cc(C=CC(=O)c2cc(OC)c(OC)c(OC)c2)cc(OC)c1OC	.	19.1	0.6	.	-15.8	.	.	.
Cc1ccc(N2CC(C(=O)Nc3nnc(SCC(N)=O)s3)CC2=O)cc1 (stereo not drawn)	-7.5	3.1	0.5	17.1	-5.2	-8.8	.	.
COc1cccc2cc(-c3nc4ccccc4o3)c(=O)oc12	-21.7	-0.4	0.1	123.2*	-1.8	0.1	24.5	18.1*
Nc1nc2c(ncn2[C@@H]2O[C@H](CNCc3ccc(Oc4cc(-n5cccn5)ncn4)cc3)[C@@H](O)[C@H]2O)c(=O)[nH]1	.	-7.3	0.1	.	-20.3	.	.	.

Screens (PubChem)
